Test results as given in ChEMBL document CHEMBL4229565 (J Med Chem, 2018).
Activity calls are given as the source filed them. The rule behind the calls is not given here.

How the values were obtained:
[1] = Inhibition of Trypanosoma brucei NMT using [3H]-myristoyl-coA/biotinylated CAP5.5 as substrate after 50 mins by scintillation proximity assay
Outline: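 TbNMT scintillation proximity assay at 22–23 °C, with test compound dilutions added in DMSO. Reaction: 30 mM Tris pH 7.4, 0.5 mM EDTA, 0.5 mM EGTA, 1.25 mM DTT, 0.1% Triton X-100, 0.125 μM [3H]myristoyl-coA, 0.5 μM biotinylated CAP5.5 peptide, 5 nM enzyme. Enzyme added first, then substrate mix to start; stopped after 50 min with phosphoric acid pH 4.0/MgCl2/SPA beads; scintillation counting.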

[2] = test system: Trypanosoma brucei brucei; assay: Antitrypanosomal activity against bloodstream form of Trypanosoma brucei brucei s427 after 69 hrs by resazurin-based […] analysis; format: functional, organism-based; conditions: s427, 69 h
Outline: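 Bloodstream T. b. brucei s427 was grown in modified HMI9 (56 μM 1-thioglycerol in place of 2-mercaptoethanol) and counted by hemocytometer. Cells (10^4/ml) were added to compound in DMSO and incubated 69 h at 37 °C, 5% CO2. Resazurin (50 μM final) was then added for 4 h more. Fluorescence read at ex 528/em 590 nm.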

[3] = Intrinsic clearance in CD1 mouse liver microsomes at 1 uM measured up to 30 mins by UPLC-MS/MS method; format: ADME, microsome; conditions: 0.5 h
[4] = Fraction unbound in CD1 mouse plasma at 10 ug/ml after 5 hrs by UPLC-MS/MS analysis
[5] = molecular target: Voltage-gated inwardly rectifying potassium channel KCNH2 (Homo sapiens, UniProt Q12809); assay: Inhibition of human ERG by patch clamp assay
Sequence of Voltage-gated inwardly rectifying potassium channel KCNH2 (Q12809 whole entry): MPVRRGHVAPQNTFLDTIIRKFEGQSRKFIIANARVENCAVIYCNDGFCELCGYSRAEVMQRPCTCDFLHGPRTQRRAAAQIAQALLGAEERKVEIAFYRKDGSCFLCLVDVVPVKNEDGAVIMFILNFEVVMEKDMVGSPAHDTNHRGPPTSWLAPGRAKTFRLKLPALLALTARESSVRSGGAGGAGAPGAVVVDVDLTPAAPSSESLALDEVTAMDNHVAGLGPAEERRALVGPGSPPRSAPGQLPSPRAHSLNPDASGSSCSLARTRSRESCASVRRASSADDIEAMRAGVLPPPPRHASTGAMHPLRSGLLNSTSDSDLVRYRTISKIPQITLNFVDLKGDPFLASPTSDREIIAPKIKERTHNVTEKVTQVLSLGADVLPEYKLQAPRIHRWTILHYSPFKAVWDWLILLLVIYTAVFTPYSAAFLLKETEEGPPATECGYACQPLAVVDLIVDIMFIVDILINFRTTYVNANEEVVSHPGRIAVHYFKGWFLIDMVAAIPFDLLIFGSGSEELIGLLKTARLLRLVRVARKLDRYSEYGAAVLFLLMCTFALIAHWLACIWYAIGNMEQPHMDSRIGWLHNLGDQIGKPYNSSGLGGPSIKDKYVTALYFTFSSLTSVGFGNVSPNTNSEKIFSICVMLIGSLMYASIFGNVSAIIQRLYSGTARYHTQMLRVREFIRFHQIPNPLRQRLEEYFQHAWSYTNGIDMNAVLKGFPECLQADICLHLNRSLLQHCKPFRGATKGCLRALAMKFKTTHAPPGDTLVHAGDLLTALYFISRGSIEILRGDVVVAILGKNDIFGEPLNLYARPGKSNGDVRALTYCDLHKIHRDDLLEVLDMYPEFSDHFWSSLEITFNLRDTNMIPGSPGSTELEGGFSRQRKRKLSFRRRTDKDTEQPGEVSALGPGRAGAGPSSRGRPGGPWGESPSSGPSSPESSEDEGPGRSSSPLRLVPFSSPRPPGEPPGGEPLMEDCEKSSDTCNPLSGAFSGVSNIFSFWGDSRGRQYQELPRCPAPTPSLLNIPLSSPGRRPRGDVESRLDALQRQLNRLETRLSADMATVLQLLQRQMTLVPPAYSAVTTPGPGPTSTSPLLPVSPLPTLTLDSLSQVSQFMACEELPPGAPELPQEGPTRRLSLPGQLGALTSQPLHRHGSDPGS

[6] = Ratio of drug level in NMRI mouse brain to plasma at 0.5 mg/kg, iv after 5 to 30 mins by UPLC/MS/MS analysis; conditions: brain and plasma
[7] = Cmax in NMRI mouse at 50 mg/kg, po administered via gavage by UPLC/MS/MS analysis; format: ADME, organism-based; design: dose 50 mg/kg, route oral; conditions: in vivo
[8] = Tmax in NMRI mouse at 50 mg/kg, po administered via gavage by UPLC/MS/MS analysis; format: ADME, organism-based; conditions: in vivo
[9] = Toxicity in NMRI mouse administered orally for twice per day for 3 days; format: organism-based; conditions: in vivo, po
[10] = AUC (0 to 8 hrs) in NMRI mouse at 50 mg/kg, po administered via gavage by UPLC/MS/MS analysis; format: ADME, organism-based; design: dose 50 mg/kg, time < 8 hr, route oral; conditions: in vivo
[11] = test system: Trypanosoma brucei brucei; assay: Antitrypanosomal activity against Trypanosoma brucei brucei s427 trypomastigotes infected in NMRI mouse at 10 mg/kg, po administered twice daily for 4 days starting from day 3 post infection; format: functional, organism-based
Outline: (§1)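 Stage 1 HAT model: female NMRI mice infected with T. brucei s427. Compound given orally twice a day for 4 days, starting day 3 postinfection. Outcome scored as cure versus relapse.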

[12] = test system: Trypanosoma brucei brucei; assay: Antitrypanosomal activity against Trypanosoma brucei brucei s427 trypomastigotes infected in NMRI mouse at 0.3 to 3 mg/kg, po administered twice daily for 4 days starting from day 3 post infection; format: functional, organism-based; outline: as §1
[13] = test system: Trypanosoma brucei brucei; assay: Antitrypanosomal activity against Trypanosoma brucei brucei GVR35 trypomastigotes infected in NMRI mouse assessed as reduction in parasitaemia level at 50 to 200 mg/kg, po administered twice daily for 5 days starting from day 21 post infection; format: functional, organism-based
[14] = test system: Trypanosoma brucei brucei; assay: Antitrypanosomal activity against Trypanosoma brucei brucei GVR35 trypomastigotes infected in CF1 mdr1a deficient mouse assessed as reduction in parasitaemia level at 50 mg/kg, po administered twice daily for 5 days starting from day 21 post infection; format: functional, organism-based
Outline: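 Stage 2 HAT model using CF-1 mdr1a-deficient mice infected with T. b. brucei GVR35. Compound given orally twice daily for 5 days from day 21 postinfection. Comparator arms: Berenil or melarsoprol given intraperitoneally once daily.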

[15] = Half life in CD1 mouse plasma at 50 uM by UPLC-MS/MS analysis; format: ADME, cell-free
[16] = Drug metabolism in CD1 mouse plasma assessed as 4-(azepan-1-yl)-3-(4-methoxyphenylsulfonamido)benzoic acid formation at 50 uM incubated for 30 to 180 mins by UPLC-MS/MS analysis; format: ADME, cell-free

| SMILES | IC50 [1] [nM] | EC50 [2] [nM] | CLH [3] [mL/min/g] | fraction unbound at 5 h, 10 ug/ml [4] | IC50 [5] [nM] | other results |
| --- | --- | --- | --- | --- | --- | --- |
| CC(C)Cc1ccc2ncccc2c1NS(=O)(=O)c1ccc(CCCCN2CCCN(C)CC2)cc1 | 6 | 59 | 1.8 | 0.093 |  |  |
| CC(C)Cc1ccc2nn(C)cc2c1NS(=O)(=O)c1ccc(CCCOC[C@H]2COCCN2C)cc1 | 7 | 220 | 20 |  | 3100 |  |
| CC(C)Cc1ccc2nn(C)cc2c1NS(=O)(=O)c1ccc(CCCOC[C@@H]2CCCN2C)cc1 | < 5 | 31 | 3.7 |  | 3000 |  |
| CC(C)Cc1ccc2nn(C)cc2c1N(C(F)F)S(=O)(=O)c1ccc(CCCCC2CCN(C)CC2)cc1 |  |  | 2.3 |  |  | Kp [6]: 1.9 |
| CC(C)Cc1ccc2nn(C)cc2c1NS(=O)(=O)c1ccc(CCCCC2CCN(C)CC2)cc1 | < 5 | 5 | 2.9 | 0.062 | 3700 | Cmax [7]: 11000 ng/mL; Tmax [8]: 1 h; MTD at 72 h [9]: > 300 mg/kg; AUC(0-t) at 8 h [10]: 48300 ng·h/mL; Activity [11]: Active; Activity [12]: inactive; Activity [13]: inactive; Activity [14]: Active |
| COC(=O)c1ccc(N2CCCCCC2)c(NS(=O)(=O)c2ccc(CCCCC3CCN(C)CC3)cc2)c1 | 6 | 20 |  |  |  | half-life at 50 µM [15]: < 0.25 h; Drug metabolism [16]: Metabolite_Detected |
| CC(C)Cc1ccc2ncccc2c1NS(=O)(=O)c1ccc(CCCN2CCN3CCC[C@@H]3C2)cc1 | < 5 | 40 | 6.2 | 0.17 | 1300 |  |
| CC(C)Cc1ccc2ncccc2c1NS(=O)(=O)c1ccc(CCCO[C@@H]2C[C@H]3CC[C@@H](C2)N3C)cc1 | 7 | 91 | 1.5 | 0.18 | 1600 |  |
